Experimental data gathered from unrelated publications.
Lines come from different studies, so protocols differ.
Target: Vascular endothelial growth factor receptor 2 (KDR, Homo sapiens, UniProt P35968)

Structure (SMILES) | assay | setting | measurement | value
CCOc1cc(-c2nncn2C)ccc1Nc1ncc2cc(C)nc(NCC(C)(C)C)c2n1 | enzyme activity, inhibitor, FRET | 1 µM | inhibition | < 15%
O=C1Nc2ccc(Br)cc2/C1=C/c1cc2c([nH]1)CCCC2 | cell-free assay | 0.5 µM | remaining signal | 70.9%
CSc1nc(C)c(-c2ccnc(Nc3ccc(N4CCOCC4)cc3)c2)[nH]1 | enzyme activity, inhibitor | 10 µM | inhibition | 95.1%
CN(C)C1CCN(CC#Cc2nn(C3CCCC3)c3nc(NCc4ccccc4)ncc23)C1 (centres unmarked) | enzyme activity, inhibitor, FRET | 10 µM | inhibition | 56%
Cc1c(NC(=O)c2cc(C(N)=O)nc3cc(F)ccc23)c(C(F)(F)F)nn1Cc1ccc(C(C)(C)C)cc1 | cell-free assay, competition with immobilised ligand | 1 µM | remaining binding | 100%
CNC(=O)c1cc2c(Oc3ccc(NC(=O)C4(C(=O)Nc5ccc(F)cc5)CC4)cc3)ccnc2cc1OC | enzyme activity, inhibitor, radiometric | 1 µM | inhibition | 82%
COc1ccc(NC(=O)c2c(Nc3ccccc3)sc(C(=O)NN=Cc3ccc(OC)c(O)c3)c2NC(C)=O)cc1 | enzyme activity, inhibitor | 10 µM | remaining activity | 46.1%
COc1cc2c(N3CCN(C(=O)Nc4ccc(OC(C)C)cc4)CC3)ncnc2cc1OCCCN1CCCCC1 | cell-free assay | 0.5 µM | remaining signal | 106%
COc1ccc(NC(=O)c2c(Nc3ccccc3)sc(C#N)c2NC(=O)CNc2ccc(Cl)cc2)cc1 | enzyme activity, inhibitor | 0.1 µM | remaining activity | 61.3%
Nc1ncnc2occ(-c3ccc(NC(=O)Nc4cc(C(F)(F)F)ccc4F)cc3)c12 | cell-free assay | 20 µM | remaining signal | 0%
COc1ccc(NC(=O)c2c(Nc3ccccc3)sc(C#N)c2NC(=O)CNc2ccc(Br)cc2)cc1 | enzyme activity, inhibitor | 10 µM | remaining activity | 35.4%
O=C1Nc2ccc(Cl)cc2C1=Cc1cc(Cl)c(O)c(Cl)c1 | cell-free assay | 0.5 µM | remaining signal | 86.1%
Cc1c[nH]c2nccc(Oc3c(F)cc(Nc4cc(Cl)nc(N)n4)cc3F)c12 | cell-free assay, competition with immobilised ligand | 0.1 µM | remaining binding | 81%
Oc1cccc(-c2nc(N3CCOCC3)c3oc4ncccc4c3n2)c1 | cell-free assay | 0.5 µM | remaining signal | 85.9%
CS(=O)(=O)NCC[C@H](NC(=O)c1cncc2c1cnn2-c1ccc(F)cc1)c1ccnc(S(C)(=O)=O)c1 | cell-free assay, competition with immobilised ligand | 1 µM | remaining binding | 100%
COc1ccc(NC(=O)c2c(Nc3ccccc3)sc(C(=O)NN=Cc3cc(OC)c(OC)c(OC)c3)c2NC(C)=O)cc1 | enzyme activity, inhibitor | 1 µM | remaining activity | 82.1%
O=C1Cc2c([nH]c3ccc(Br)cc23)-c2ccccc2N1 | cell-free assay | 0.5 µM | remaining signal | 98.1%
COc1ccc(NC(=O)c2c(Nc3ccccc3)sc(C#N)c2NC(=O)CNc2ccc([N+](=O)[O-])cc2)cc1 | enzyme activity, inhibitor | 10 nM | remaining activity | 98%
CCS(=O)(=O)c1cc2cc(C[C@@](O)(CC(C)(C)c3ccc(F)cc3C(N)=O)C(F)(F)F)[nH]c2cn1 | cell-free assay, competition with immobilised ligand | 1 µM | remaining binding | 92%
O=C(CSc1nc2nccnc2c(=O)n1CCc1ccccc1)Nc1nccs1 | enzyme activity, inhibitor | 10 µM | inhibition | 10%
COc1ccc(NC(=O)c2c(Nc3ccccc3)sc(C(=O)NN=Cc3ccc(Cl)cc3)c2NC(C)=O)cc1 | enzyme activity, inhibitor | 100 µM | remaining activity | 60.6%
C[C@H](c1cccc(C#N)c1)n1cc(Cl)cc(C(N)=O)c1=N | cell-free assay, competition with immobilised ligand | 1 µM | remaining binding | 88%
Cc1ccc(C(=O)NCc2ccsc2)cc1C#Cc1cn(C(C)C)c2ncnc(N)c12 | enzyme activity, inhibitor | 1 µM | activity vs control | 0%
FC(F)(F)c1ccc2c(c1)nc(-c1cccnc1)n2C1CC1 | cell-free assay, competition with immobilised ligand | 1 µM | remaining binding | 100%
CCCS(=O)(=O)Nc1ccc(F)c(C(=O)c2c[nH]c3ncc(-c4ccc(Cl)cc4)cc23)c1F | enzyme activity, inhibitor | 1 µM | inhibition | < 20%
CN(C)c1ncnc(-c2ccc3nc(Nc4cc(CN5CCN(C(=O)CC(F)(F)F)CC5)ccn4)[nH]c3c2)c1Cl | cell-free assay, competition with immobilised ligand | 1 µM | remaining binding | 74%
COc1cc2nccc(Oc3ccc(NC(=O)c4c5n(n(-c6ccc(F)cc6)c4=O)CCCC5)cc3)c2cc1OC | enzyme activity, inhibitor | 0.1 µM | inhibition | 22%
COc1ccc2cc(OCC3(C(=O)O)CN(C(=O)c4ccc(F)cc4)C3)ccc2c1 | cell-free assay, competition with immobilised ligand | 1 µM | remaining binding | 100%
COc1cc2ncnc(Nc3ccc(Oc4ccccc4)cc3C)c2cc1OC | enzyme activity, inhibitor | 1 µM | inhibition | 14%
